Measurements reported in ChEMBL document CHEMBL4321796, “Proteolysis Targeting Chimeras for the Selective Degradation of Mcl-1/Bcl-2 Derived from Nonselective Target Binding Ligands” (J Med Chem, 2019).
Calls of active or inactive are those of the source. The rule behind the calls is not given here.

Experiments:
NCI-H23 = test: Cytotoxicity against human H23 cells incubated for 24 hrs by CCK8 assay; format: functional, cell-based
In short: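 H23 cells seeded at 4 × 10^4 per mL in RPMI with 10% FBS, L-glutamine and pen/strep. Treated 24 h at various concentrations or with DMSO vehicle (0.05%). Viability read by CCK8 and normalized against cell-free background and untreated cultures; mean ± s.e.m., n=3.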

[1] = molecular target: T1, Protein cereblon/Induced myeloid leukemia cell differentiation protein Mcl-1 (Homo sapiens, UniProt Q07820+Q96SW2); test: Induction of CRBN-mediated Mcl-1 degradation in human HeLa cells at 10 uM pretreated with CRBN inhibitor pomalidomide followed by compound addition by Western blot analysis; format: cell-based
Target sequence in this assay (Q07820 whole entry, looked up): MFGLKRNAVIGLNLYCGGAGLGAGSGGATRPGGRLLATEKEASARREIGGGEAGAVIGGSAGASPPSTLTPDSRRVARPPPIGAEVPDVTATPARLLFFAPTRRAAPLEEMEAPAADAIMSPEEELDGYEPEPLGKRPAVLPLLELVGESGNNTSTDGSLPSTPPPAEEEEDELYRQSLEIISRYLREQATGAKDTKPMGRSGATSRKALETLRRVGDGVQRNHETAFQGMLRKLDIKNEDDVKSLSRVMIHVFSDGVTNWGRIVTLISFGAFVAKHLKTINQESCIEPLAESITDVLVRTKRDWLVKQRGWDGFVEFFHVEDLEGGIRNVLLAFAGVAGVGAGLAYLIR
Target sequence in this assay (Q96SW2 whole entry, looked up): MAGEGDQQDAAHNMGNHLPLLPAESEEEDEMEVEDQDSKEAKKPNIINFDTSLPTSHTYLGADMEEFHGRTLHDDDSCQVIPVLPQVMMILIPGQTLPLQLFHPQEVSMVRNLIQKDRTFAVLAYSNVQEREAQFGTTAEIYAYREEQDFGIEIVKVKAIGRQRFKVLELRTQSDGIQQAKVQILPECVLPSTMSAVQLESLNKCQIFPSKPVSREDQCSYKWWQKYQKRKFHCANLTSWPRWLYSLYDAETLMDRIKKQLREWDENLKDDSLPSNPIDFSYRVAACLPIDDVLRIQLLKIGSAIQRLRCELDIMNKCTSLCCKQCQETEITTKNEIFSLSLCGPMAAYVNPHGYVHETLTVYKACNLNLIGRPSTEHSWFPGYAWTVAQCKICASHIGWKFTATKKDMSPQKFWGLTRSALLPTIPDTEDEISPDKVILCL

[2] = molecular target: T1, Protein cereblon/Induced myeloid leukemia cell differentiation protein Mcl-1; test: Induction of CRBN-mediated Mcl-1 degradation in human HeLa cells assessed as relative abundance at 10 uM measured at 20 hrs by Western blot analysis (reference value: 1); format: cell-based
In short: (§1)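 HeLa cells in DMEM with 10% FBS, exposed to 10 µM compound over a 0–24 h time course. Mcl-1 and Bcl-2 detected by immunoblot (NP-40 lysis, BCA-equalized SDS-PAGE, PVDF, ECL) and quantified relative to DMSO control; mean ± s.d., n=3 independent samples.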
Target sequence in this assay (Q07820 whole entry, looked up): as the sequence (Q07820 whole entry, looked up) above
Target sequence in this assay (Q96SW2 whole entry, looked up): as the sequence (Q96SW2 whole entry, looked up) above

HeLa = test: Induction of CRBN-mediated tubulin degradation in human HeLa cells at 10 uM incubated for 12 hrs by Western blot analysis; format: cell-based
In short: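 HeLa cells (DMEM, 10% FBS, 37 °C, 5% CO2) treated 12 h with compound (10 µM, or 0–10 µM gradient; time course 0–24 h at 10 µM). Lysis in NP-40 buffer with protease inhibitors, equal protein loaded for SDS-PAGE and immunoblotting. Bands quantified relative to DMSO control. n=3 independent samples.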

[3] = molecular target: T1, Protein cereblon/Induced myeloid leukemia cell differentiation protein Mcl-1; test: Induction of CRBN-mediated Mcl-1 degradation in human HeLa cells at 10 uM measured at 12 hrs by Western blot analysis relative to control; format: cell-based; in short: as §1
Target sequence in this assay (Q07820 whole entry, looked up): as the sequence (Q07820 whole entry, looked up) above
Target sequence in this assay (Q96SW2 whole entry, looked up): as the sequence (Q96SW2 whole entry, looked up) above

[4] = molecular target: Induced myeloid leukemia cell differentiation protein Mcl-1 (Homo sapiens, UniProt Q07820); test: Inhibition of biotinylated Bim peptide (81 to 106 residues) binding to His-tagged human Mcl-1 expressed in Escherichia coli BL21 (DE3) cells preincubated for 1 hr followed by biotinylated Bim peptide addition measured after 2 hrs by ELISA
In short: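 Inhibitor serially diluted (100–0.1 µM) from 10 mM DMSO stock, preincubated 1 h with 200 nM His-tagged protein in PBS (final DMSO 4%), then added 2 h to streptavidin plates holding biotin-Bim (plated at 0.09 mg/mL). Incubations at 4 °C. Detection with HRP anti-His, TMB 30 min, H2SO4 stop, A450. IC50 averaged from three independent experiments, with SD.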

[5] = molecular target: T2, Protein cereblon/Apoptosis regulator Bcl-2 (Homo sapiens, UniProt P10415+Q96SW2); test: Induction of CRBN-mediated Bcl-2 degradation in human HeLa cells assessed as relative abundance at 10 uM measured at 24 hrs by Western blot analysis (reference value: 1); format: cell-based; in short: as §1
[6] = molecular target: T2, Protein cereblon/Apoptosis regulator Bcl-2; test: Induction of CRBN-mediated Bcl-2 degradation in human HeLa cells assessed as relative abundance at 10 uM measured at 20 hrs by Western blot analysis (reference value: 1); format: cell-based; in short: as §1
[7] = molecular target: T2, Protein cereblon/Apoptosis regulator Bcl-2; test: Induction of CRBN-mediated Bcl-2 degradation in human HeLa cells assessed as relative abundance at 10 uM after 12 hrs by Western blot analysis (reference value: 1); format: cell-based
[8] = molecular target: T1, Protein cereblon/Induced myeloid leukemia cell differentiation protein Mcl-1; test: Induction of CRBN-mediated Mcl-1 degradation in human HeLa cells assessed as decrease in Mcl-1 level at 1 uM after 12 hrs by Western blot analysis relative to control; format: cell-based; parameters: scale not given: the % may be the effect or the level left
Target sequence in this assay (Q07820 whole entry, looked up): as the sequence (Q07820 whole entry, looked up) above
Target sequence in this assay (Q96SW2 whole entry, looked up): as the sequence (Q96SW2 whole entry, looked up) above

[9] = molecular target: T1, Protein cereblon/Induced myeloid leukemia cell differentiation protein Mcl-1; test: Induction of CRBN-mediated Mcl-1 degradation in human HeLa cells assessed as relative abundance at 10 uM measured at 16 hrs by Western blot analysis (reference value: 1); format: cell-based; in short: as §1
Target sequence in this assay (Q07820 whole entry, looked up): as the sequence (Q07820 whole entry, looked up) above
Target sequence in this assay (Q96SW2 whole entry, looked up): as the sequence (Q96SW2 whole entry, looked up) above

[10] = molecular target: T2, Protein cereblon/Apoptosis regulator Bcl-2; test: Induction of CRBN-mediated Bcl-2 degradation in human HeLa cells assessed as relative abundance at 3 uM after 12 hrs by Western blot analysis (reference value: 1); format: cell-based
[11] = molecular target: Protein cereblon/Bcl-2-like protein 1 (Homo sapiens) (UniProt Q07817+Q96SW2); test: Induction of CRBN-mediated Bcl-xl degradation in human HeLa cells at 10 uM incubated for 12 hrs by Western blot analysis; format: cell-based
[12] = molecular target: T1, Protein cereblon/Induced myeloid leukemia cell differentiation protein Mcl-1; test: Induction of CRBN-mediated Mcl-1 degradation in human HeLa cells assessed as Mcl-1 removal activity measured at 12 hrs by Western blot analysis; format: cell-based
Target sequence in this assay (Q07820 whole entry): as the sequence (Q07820 whole entry, looked up) above
Target sequence in this assay (Q96SW2 whole entry): as the sequence (Q96SW2 whole entry, looked up) above

[13] = molecular target: T2, Protein cereblon/Apoptosis regulator Bcl-2; test: Induction of CRBN-mediated Bcl-2 degradation in human HeLa cells assessed as relative abundance at 10 uM measured at 4 hrs by Western blot analysis (reference value: 1); format: cell-based; in short: as §1

T2 sequence (P10415 whole entry, looked up): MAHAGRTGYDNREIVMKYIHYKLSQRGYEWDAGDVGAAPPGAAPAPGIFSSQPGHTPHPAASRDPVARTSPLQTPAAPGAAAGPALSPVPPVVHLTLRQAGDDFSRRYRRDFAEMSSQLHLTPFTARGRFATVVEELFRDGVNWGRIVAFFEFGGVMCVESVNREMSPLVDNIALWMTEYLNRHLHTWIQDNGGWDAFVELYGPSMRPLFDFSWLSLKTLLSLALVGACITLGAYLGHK
T2 sequence (Q96SW2 whole entry, looked up): as the sequence (Q96SW2 whole entry, looked up) above
Protein cereblon/Bcl-2-like protein 1 (Homo sapiens), sequence (Q07817 whole entry, looked up): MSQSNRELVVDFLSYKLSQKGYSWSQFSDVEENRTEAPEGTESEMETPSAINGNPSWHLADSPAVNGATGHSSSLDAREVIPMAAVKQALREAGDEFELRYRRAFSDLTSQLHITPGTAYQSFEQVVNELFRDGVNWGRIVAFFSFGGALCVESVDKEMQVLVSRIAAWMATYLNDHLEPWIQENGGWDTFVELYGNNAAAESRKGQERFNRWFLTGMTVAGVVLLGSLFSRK
Protein cereblon/Bcl-2-like protein 1 (Homo sapiens), sequence (Q96SW2 whole entry, looked up): as the sequence (Q96SW2 whole entry, looked up) above
Induced myeloid leukemia cell differentiation protein Mcl-1, sequence (Q07820 whole entry, the tested form may be a part): as the sequence (Q07820 whole entry, looked up) above

Activity [1]: inactive
fold change (FC) [2]: 0.8
Activity [3]: 80%
IC50 [4]: 780 nM
fold change (FC) [5]: 0.9
fold change (FC) [6]: 1
fold change (FC) [7]: 0.8 to 1
Activity [8]: 70%
fold change (FC) [9]: 0.4
fold change (FC) [10]: 1
Activity [11]: inactive
DC50 [12]: 700 nM
fold change (FC) [13]: 1.1
Compound: O=C(CCCCC(=O)NCCN1C(=O)c2cccc3c(Sc4ccc(Br)cc4)ccc(c23)C1=O)NCCCCCCNc1cccc2c1C(=O)N(C1CCC(=O)NC1=O)C2=O (stereo not given)
Activity (NCI-H23): Active
Activity (HeLa): inactive
